BB579 growth dn = yeast BB579 growth reduction in restrictive medium. S. cerevisiae BB579 growth, OD615, 48 h. hit rate 0.51% among 140,000. AID 804. inhibition, % at 10 µM;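 active = inhibition above a set limit, 3 SD over the mean compound inhibition, cut at about 44% in these data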
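controls = amphotericin B 10 µg/mL, positive | assay system = DeaD yeast strain BB579 | schedule = 48 h compound exposure at 30 °C after 4 h preincubation | detection = OD615 turbidity measurement | medium = restrictive CSMM-D medium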
sdo1 growth = compounds rescuing growth of sdo1-depleted yeast, bone marrow failure model; hit rate 0.21% among 140,000; AID 817; S. cerevisiae sdo1-depleted JHY4D growth rescue, OD600 30 h; stronger effect = higher value; pdr5 snq2 efflux-pump mutant strain; z-score at 10 µM;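 active = z-score above 3 at both the 24 hr and the 30 hr optical density reads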
MRP1 act = MRP-1 activation. H69AR cells + doxorubicin, viability rescue, CellTiter-Glo. hit rate 0.61% among 140,000. viability increase, % at 10 µM;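 active = viability gain under doxorubicin at or above a set limit, the compound median plus 3 SD, cut at about 4.7% in these data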;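 also: MRP-1 overexpressing cells given doxorubicin 25 µM after compound pretreatment; 18-22 h compound pretreatment then 72 h with doxorubicin before readout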
MRP reversal = reverses drug resistance mediated by MRP | differential viability (reversal), % at 10 µM | AID 602 | hit rate 0.04% among 85,000 | H69AR cells + 2 uM doxorubicin, CellTiter-Glo, 72 h;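 active = viability drop by adding the cancer drug above about 55%, with treated viability meeting a 40% cutoff, limit read from the data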;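 also: larger differential means the compound sensitizes cells more to doxorubicin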
Yeast lifespan up = yeast lifespan extension; hit rate 0.68% among 130,000; S. cerevisiae growth with nicotinamide, OD615; deaD strain in restrictive glucose medium; inhibition of the nicotinamide effect, % at 10 µM; AID 775;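 active = inhibition above a set limit, placed 3 SD over the median of all compounds, cut at about 26% in these data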
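Test system: DeaD-strain S. cerevisiae / Buffer or medium: restrictive glucose medium / Also added: nicotinamide 1.5 mM / Doses: one concentration, 10 µM, DMSO 0.25% / Schedule: 48 h at 30 °C / Signal: OD615 measurement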
Phagocyt inh = blocks phagocytosis by macrophages; inhibition, % at 5 µM; hit rate 0.07% among 110,000; J774A.1 macrophage IgG-bead phagocytosis, imaging;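 active = inhibition above the mean of the plate negative controls plus 5 SD, cut at about 13% in these data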;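 also: phagocytic index as fraction of beads internalized from green versus red external bead signal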
sdo1 rescue conf = confirmation of growth rescue in SDO1-depleted yeast, bone marrow failure; shares compounds with sdo1 growth; S. cerevisiae JHY4D (SDO1-depleted) growth rescue, OD600, 30 h; stronger effect = higher value; efflux-deficient strain, SNQ2 and PDR5 mutated; OD recovery (no concentration beside the values); hit rate 44% among 440;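 active = yeast growth recovered at 30 hours, either rising with dose fitted slope above 0.001 or with average optical density gain above 0.07, some results past the limit were not filed as active; inactive = growth falling with dose or no effect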
A number is an active result; - = inactive; . = no result shown. Rows were chosen to be rich in hits. Some 2.1% of all compounds tested hit in one or more screens of this group.

SMILES	BB579 growth dn	sdo1 growth	MRP1 act	MRP reversal	Yeast lifespan up	Phagocyt inh	sdo1 rescue conf
O=C(COC(=O)CCCOc1ccc(Cl)cc1Cl)Nc1cccc(Cl)c1	-	-	-	.	-	-	.
COc1ccc(CCNC(=O)CN(c2ccc(OC)c(OC)c2)S(C)(=O)=O)cc1OC	-	-	-	-	-	-	.
CC(C)CC(NC(=O)COc1ccccc1)C(=O)O (configuration not stated)	-	-	-	-	-	-	.
Cc1cnc(C)c(N(C)NC(=S)Nc2ccccc2)n1	-	-	-	.	-	-	.
CCC(CC)C(=O)Nc1cc(C(=O)OC)ccc1C(=O)OC	-	10	-	.	-	-	-
CC12CCC(c3c1nc1ccccc1[n+]3[O-])C2(C)C (configuration not stated)	-	5.4	-	.	-	-	0.08
COc1ccc(-c2nc3ccccc3o2)cc1NC(=O)c1ccc(Br)o1	-	-	-	-	-	-	0.064
Cc1cc(=O)n2nc(N3CCCC(C(=O)NC(C)c4ccccc4)C3)sc2n1 (configuration not stated)	-	-	-	-	-	-	.
Cc1nc(N2CCc3ccccc32)[nH]c(=O)c1CCC(C)C	.	.	.	-	.	.	.
Cc1cc(NS(=O)(=O)c2ccc(NC(=S)NC(=O)c3ccccc3)cc2)no1	-	-	-	.	-	-	-
COc1ccc(C(=O)OCC(=O)Nc2cc(C)c(C)cc2[N+](=O)[O-])cc1	-	-	-	.	-	-	-
N/C(CC(=O)Nc1cccc(C(F)(F)F)c1)=N/O	-	-	-	-	-	-	.
CCOC(=O)c1sc2nc3n(c(=O)c2c1C)CCC(C)CC3 (configuration not stated)	-	4	-	-	-	-	-
CCCN(CC1CC1)C(=S)Nc1ccc(Oc2ccccc2)cc1	-	-	-	.	-	-	.
COc1ccc(CNC(N)=O)cc1	-	-	-	-	.	.	.
CC1=C(C(=O)NC2CCCC(C)C2C)C2(CCCCC2)OC1=O (configuration not stated)	-	-	-	-	-	-	.
Cc1c(NC(=O)COC(=O)c2ccc[nH]c2=O)c(=O)n(-c2ccccc2)n1C	-	-	-	.	-	-	.
CC1CCN(C(=O)C2CCC(CNS(=O)(=O)c3cccc4cccnc34)CC2)CC1 (configuration not stated)	-	9.6	-	-	-	.	-
COc1cccc(N=C2SC(C(=O)Nc3ccc(F)cc3)CC(=O)N2C)c1 (configuration not stated)	-	-	-	-	-	-	.
COC(=O)[C@H](C)NC(=O)COc1ccccc1	-	3.8	-	.	-	-	-
O=C(O)C1C2C=CC(C2)C1C(=O)Nc1nccs1 (configuration not stated)	-	-	-	-	-	.	.
CCCCN(C(=O)c1c(C)[nH]c(C(=O)OCC)c1C)c1ccccc1	-	-	-	-	-	-	.
O=C(OCC(CO)OC(CO)n1ccc(=O)[nH]c1=O)c1ccccc1 (configuration not stated)	-	7.7	-	-	-	-	-
O=S(=O)(NCCNS(=O)(=O)c1ccc(F)cc1)c1ccc(F)cc1	-	-	-	-	-	-	.
CCOC(=O)c1nsnc1NCCSC(=N)N	-	6.2	-	.	-	-	0.094
SMILES	BB579 growth dn	sdo1 growth	MRP1 act	MRP reversal	Yeast lifespan up	Phagocyt inh	sdo1 rescue conf
O=S(=O)(c1ccc(Cl)c(NC(=S)Nc2cccc(O)c2)c1)N1CCOCC1	-	15	-	.	27	-	-
O=C(C1CCCCC1)N(Cc1ccccc1)c1ccccn1	-	11	-	-	-	-	0.078
CCOCCOC(=O)C(C)Oc1ccc(Oc2ncc(Cl)cc2Cl)cc1 (configuration not stated)	-	6.9	-	.	-	-	0.11
CN(C)S(=O)(=O)c1cccc(NC(=O)Cc2ccc(Cl)cc2)c1	-	-	-	.	-	-	.
C=CCn1c(SCC(=O)N2CCOCC2)nc(O)cc1=O	-	-	-	-	-	.	.
CC(C(=O)NC1CCCC1)N(C(=O)c1snc(C(N)=O)c1N)c1ccc2c(c1)OCCO2 (configuration not stated)	-	14	-	-	-	-	0.08
O=C(Nc1ccccc1)c1ccc(NCC2CCCO2)c([N+](=O)[O-])c1 (configuration not stated)	-	11	-	.	-	-	0.086
O=C(CCSc1nc(-c2ccco2)cc(C(F)(F)F)n1)NCc1cccs1	-	-	-	-	.	.	.
Cc1cccc(-n2c(CCCN3C(=O)c4ccccc4C3=O)nc3ccccc3c2=O)n1	-	-	-	-	-	-	.
OC(CN1c2ccccc2Sc2ccccc21)Cn1nnc2ccccc21 (configuration not stated)	-	-	-	-	-	-	.
Cc1oc(-c2ccccc2F)nc1CS(=O)CC(=O)NCc1ccc2c(c1)OCO2 (configuration not stated)	-	-	-	-	-	-	.
COc1ccc(CCNC(=O)COc2ccc(-c3ccc(C#N)cc3)cc2)cc1	-	-	-	.	-	-	.
CCn1c(N)c(C(=O)NCc2ccc3c(c2)OCO3)sc1=S	-	-	-	-	-	-	-
Cc1ccc(N(C(=O)CCC(=O)Nc2cc(C)on2)C(C(=O)NC2CCCC2)c2cccs2)cc1 (configuration not stated)	-	-	-	-	-	.	.
COc1ccccc1S(=O)(=O)Cc1ccc(C(=O)N2CCOCC2)o1	-	3.2	-	-	-	.	-
O=S(=O)(c1ccc2c(c1)OCCO2)N1CCC(c2nc3ccc(Cl)cc3[nH]2)CC1	-	9.1	-	-	-	-	-
CC(C)NC(=O)c1ccccc1NC(=O)CN(c1ccc2c(c1)OCO2)S(C)(=O)=O	-	3.1	-	.	-	-	-
COc1ccc(NC(=O)CSc2nnc(CN3CCOCC3)n2-c2ccccc2)cc1Cl	-	3.5	-	-	-	-	-
O=C(NC1CCCC1)C1CCC(=O)N1CCc1ccccc1 (configuration not stated)	-	-	-	-	-	.	.
Cc1ccc(CO/N=C\Cc2snc(Sc3ncc(C(F)(F)F)cc3Cl)c2C#N)cc1	-	3.7	-	-	-	-	-
Cc1c(C(=O)NC2CCCc3ccccc32)oc2ccc(S(=O)(=O)N3CCCCC3)cc12 (configuration not stated)	-	9.3	-	.	-	-	0.092
O=C(NCCc1ccccc1)C(=O)Nc1nccs1	-	-	-	.	-	-	.
CCC(Sc1nc(C)cc(C)n1)C(=O)NC1=NN=C(c2ccc(C)cc2)CS1 (configuration not stated)	-	-	-	.	-	-	.
COCCNC(=O)CCCC(=O)NCCOC	-	-	-	.	-	-	.
COC(=O)CSC1=C(C#N)C(c2cccc(F)c2)CC(=O)N1 (configuration not stated)	-	-	-	-	-	-	.

Screening results (PubChem)
